# Results taken from ChEMBL document CHEMBL5303300, “EUbOPEN Chemogenomics Library - Multiplex” (2023).
# “And” between values parts separate entries of the source, which are not always exact repeats. Equal values may be shown once.
# Test system: HEK-293T
# Test: Multiplex assay against HEK293T
# Format: toxicity, cell-based
# Conditions: human, number of replicates 2
# Outline: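 Compound was added to live cells that had been stained at seeding with Hoechst33342, BioTracker Green Microtubule Cytoskeleton Dye, MitoTracker Red and Annexin V Alexa Fluor 680, and imaging followed on a CQ1 microscope at 37°C and 5% CO2. CellPathfinder machine-learning gating divided cells into Hoechst high-intensity objects or normal cells, normal cells into healthy, pyknosed or fragmented nuclei, and pyknosed cells into mitotic or apoptotic. Tubulin, mitochondrial-mass and membrane-permeability phenotypes are per cents of healthy-nucleus cells.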
# [1] = 12 h, 1 µM, compound concentration 1 uM
# [2] = 12 h, 10 µM, compound concentration 10 uM
# [3] = 24 h, 1 µM, compound concentration 1 uM
# [4] = 24 h, 10 µM, compound concentration 10 uM
# [5] = 48 h, 1 µM, compound concentration 1 uM
# [6] = 48 h, 10 µM, compound concentration 10 uM
structure (smiles),measurement,setting,value
O=C1NC(=O)C(c2ccccc2[N+](=O)[O-])=C1Nc1ccc(O)c(Cl)c1,Population Apoptotic (%),[1],41% and 45%
same,Population Fragmented Nuclei (%),[1],4% and 2%
same,Population Healthy Nuclei (%),[1],82% and 83%
same,Population Hoechst High Intensity Objects (%),[1],6% and 3%
same,Population Membrane Permeable-Phenotype (%),[1],2%
same,Population Mitochondria Different-Phenotype (%),[1],11% and 12%
same,Population Mitotic Cells (%),[1],58% and 54%
same,Population Normal (%),[1],93% and 96%
same,Population Pyknosed Nuclei (%),[1],13%
same,Population Tubulin-Different-Phenotype (%),[1],41%
same,Total Cell Count,[1],694 and 574
same,Population Apoptotic (%),[2],32% and 38%
same,Population Fragmented Nuclei (%),[2],6% and 5%
same,Population Healthy Nuclei (%),[2],82% and 87%
same,Population Hoechst High Intensity Objects (%),[2],4% and 7%
same,Population Membrane Permeable-Phenotype (%),[2],6% and 4%
same,Population Mitochondria Different-Phenotype (%),[2],8% and 5%
same,Population Mitotic Cells (%),[2],67% and 61%
same,Population Normal (%),[2],95% and 92%
same,Population Pyknosed Nuclei (%),[2],11% and 7%
same,Population Tubulin-Different-Phenotype (%),[2],34% and 31%
same,Total Cell Count,[2],496 and 670
same,Population Apoptotic (%),[3],40% and 37%
same,Population Fragmented Nuclei (%),[3],4% and 3%
same,Population Healthy Nuclei (%),[3],86% and 88%
same,Population Hoechst High Intensity Objects (%),[3],5% and 7%
same,Population Membrane Permeable-Phenotype (%),[3],2%
same,Population Mitochondria Different-Phenotype (%),[3],3% and 5%
same,Population Mitotic Cells (%),[3],59% and 62%
same,Population Normal (%),[3],94% and 92%
same,Population Pyknosed Nuclei (%),[3],8%
same,Population Tubulin-Different-Phenotype (%),[3],22% and 24%
same,Total Cell Count,[3],1100 and 894
same,Population Apoptotic (%),[4],26% and 19%
same,Population Fragmented Nuclei (%),[4],4% and 8%
same,Population Healthy Nuclei (%),[4],89% and 83%
same,Population Hoechst High Intensity Objects (%),[4],5% and 7%
same,Population Membrane Permeable-Phenotype (%),[4],5% and 3%
same,Population Mitochondria Different-Phenotype (%),[4],2% and 1%
same,Population Mitotic Cells (%),[4],73% and 80%
same,Population Normal (%),[4],94% and 92%
same,Population Pyknosed Nuclei (%),[4],6% and 7%
same,Population Tubulin-Different-Phenotype (%),[4],14% and 18%
same,Total Cell Count,[4],721 and 1015
same,Population Apoptotic (%),[5],14% and 15%
same,Population Fragmented Nuclei (%),[5],13% and 9%
same,Population Healthy Nuclei (%),[5],83% and 87%
same,Population Hoechst High Intensity Objects (%),[5],7% and 9%
same,Population Membrane Permeable-Phenotype (%),[5],5% and 4%
same,Population Mitochondria Different-Phenotype (%),[5],0%
same,Population Mitotic Cells (%),[5],85% and 84%
same,Population Normal (%),[5],92% and 90%
same,Population Pyknosed Nuclei (%),[5],2% and 3%
same,Population Tubulin-Different-Phenotype (%),[5],12% and 11%
same,Total Cell Count,[5],2762 and 1997
same,Population Apoptotic (%),[6],11% and 2%
same,Population Fragmented Nuclei (%),[6],14% and 21%
same,Population Healthy Nuclei (%),[6],82% and 77%
same,Population Hoechst High Intensity Objects (%),[6],6% and 9%
same,Population Membrane Permeable-Phenotype (%),[6],7% and 8%
same,Population Mitochondria Different-Phenotype (%),[6],0%
same,Population Mitotic Cells (%),[6],88% and 97%
same,Population Normal (%),[6],93% and 90%
same,Population Pyknosed Nuclei (%),[6],3% and 1%
same,Population Tubulin-Different-Phenotype (%),[6],7%
same,Total Cell Count,[6],1557 and 2547
CS(=O)(=O)c1ccc(C(=O)Nc2cc(F)cc(COc3cc(F)c(Br)cc3CN3CC[C@H](O)C3)c2)c(Cl)c1.O=CO,Population Apoptotic (%),[1],74% and 64%
same,Population Healthy Nuclei (%),[1],75% and 74%
same,Population Normal (%),[1],90%
same,Population Pyknosed Nuclei (%),[1],18% and 22%
same,Total Cell Count,[1],602 and 632
same,Population Apoptotic (%),[2],73% and 77%
same,Population Healthy Nuclei (%),[2],78%
same,Population Normal (%),[2],93% and 88%
same,Total Cell Count,[2],459 and 415
same,Population Apoptotic (%),[3],64% and 68%
same,Population Healthy Nuclei (%),[3],79% and 75%
same,Population Normal (%),[3],92% and 89%
same,Total Cell Count,[3],818 and 876
same,Population Apoptotic (%),[4],72% and 81%
same,Population Healthy Nuclei (%),[4],76%
same,Population Normal (%),[4],92% and 86%
same,Total Cell Count,[4],492 and 449
same,Population Apoptotic (%),[5],52% and 51%
same,Population Healthy Nuclei (%),[5],76% and 82%
same,Population Normal (%),[5],92% and 91%
same,Population Pyknosed Nuclei (%),[5],3% and 4%
same,Total Cell Count,[5],1931 and 1977
same,Population Apoptotic (%),[6],75% and 74%
same,Population Healthy Nuclei (%),[6],68%
same,Population Normal (%),[6],83%
same,Population Pyknosed Nuclei (%),[6],18%
same,Total Cell Count,[6],551 and 447
Cc1ccc2c(N)c(C(=O)NC3CCc4cc(N5CC6CCC(C5)N6)ccc4C3)sc2n1.O=CO (stereo not drawn),Population Apoptotic (%),[1],50% and 60%
same,Population Fragmented Nuclei (%),[1],3% and 5%
same,Population Healthy Nuclei (%),[1],85% and 82%
same,Population Hoechst High Intensity Objects (%),[1],12% and 13%
same,Population Membrane Permeable-Phenotype (%),[1],2% and 1%
same,Population Mitochondria Different-Phenotype (%),[1],57% and 50%
same,Population Mitotic Cells (%),[1],50% and 39%
same,Population Normal (%),[1],87% and 86%
same,Population Pyknosed Nuclei (%),[1],11%
same,Population Tubulin-Different-Phenotype (%),[1],79% and 80%
same,Total Cell Count,[1],342 and 430
same,Population Apoptotic (%),[2],77% and 90%
same,Population Fragmented Nuclei (%),[2],7% and 15%
same,Population Healthy Nuclei (%),[2],66% and 63%
same,Population Hoechst High Intensity Objects (%),[2],66% and 71%
same,Population Membrane Permeable-Phenotype (%),[2],15% and 21%
same,Population Mitochondria Different-Phenotype (%),[2],60% and 54%
same,Population Mitotic Cells (%),[2],22% and 9%
same,Population Normal (%),[2],33% and 28%
same,Population Pyknosed Nuclei (%),[2],26% and 21%
same,Population Tubulin-Different-Phenotype (%),[2],68% and 63%
same,Total Cell Count,[2],206 and 183
same,Population Apoptotic (%),[3],58% and 60%
same,Population Fragmented Nuclei (%),[3],5% and 3%
same,Population Healthy Nuclei (%),[3],86% and 89%
same,Population Hoechst High Intensity Objects (%),[3],13% and 16%
same,Population Membrane Permeable-Phenotype (%),[3],1% and 2%
same,Population Mitochondria Different-Phenotype (%),[3],60% and 50%
same,Population Mitotic Cells (%),[3],41% and 40%
same,Population Normal (%),[3],86% and 83%
same,Population Pyknosed Nuclei (%),[3],8% and 6%
same,Population Tubulin-Different-Phenotype (%),[3],72% and 71%
same,Total Cell Count,[3],413 and 427
same,Population Apoptotic (%),[4],95% and 72%
same,Population Fragmented Nuclei (%),[4],11% and 14%
same,Population Healthy Nuclei (%),[4],59% and 66%
same,Population Hoechst High Intensity Objects (%),[4],67% and 66%
same,Population Membrane Permeable-Phenotype (%),[4],14% and 13%
same,Population Mitochondria Different-Phenotype (%),[4],66% and 63%
same,Population Normal (%),[4],32% and 33%
same,Population Pyknosed Nuclei (%),[4],29% and 19%
same,Population Tubulin-Different-Phenotype (%),[4],61% and 55%
same,Total Cell Count,[4],216 and 168
same,Population Apoptotic (%),[5],40% and 66%
same,Population Fragmented Nuclei (%),[5],5%
same,Population Healthy Nuclei (%),[5],88% and 87%
same,Population Hoechst High Intensity Objects (%),[5],8% and 10%
same,Population Membrane Permeable-Phenotype (%),[5],1% and 0%
same,Population Mitochondria Different-Phenotype (%),[5],32% and 41%
same,Population Mitotic Cells (%),[5],59% and 33%
same,Population Normal (%),[5],91% and 89%
same,Population Pyknosed Nuclei (%),[5],5% and 7%
same,Population Tubulin-Different-Phenotype (%),[5],61% and 73%
same,Total Cell Count,[5],596 and 593
same,Population Apoptotic (%),[6],77% and 87%
same,Population Fragmented Nuclei (%),[6],9% and 15%
same,Population Healthy Nuclei (%),[6],57% and 60%
same,Population Hoechst High Intensity Objects (%),[6],67%
same,Population Membrane Permeable-Phenotype (%),[6],14% and 10%
same,Population Mitochondria Different-Phenotype (%),[6],63% and 70%
same,Population Mitotic Cells (%),[6],22% and 12%
same,Population Normal (%),[6],32%
same,Population Pyknosed Nuclei (%),[6],32% and 24%
same,Population Tubulin-Different-Phenotype (%),[6],48% and 57%
same,Total Cell Count,[6],254 and 203
